# Experimental data: ChEMBL document CHEMBL4689842, “EUbOPEN Chemogenomics Library wave 1” (2021)
# Tested on: Fibroblast
# Assay: Multiplex assay against human fibroblast
# Type: toxicity, cell-based
# Summary of the method: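 Four dyes were applied at seeding to live cells: Hoechst33342, BioTracker Green Microtubule Cytoskeleton Dye, MitoTracker Red and Annexin V Alexa Fluor 680. Imaging after compound addition used a CQ1 microscope at 37°C and 5% CO2. CellPathfinder machine-learning gating then sorted cells into Hoechst high-intensity objects or normal cells, normal cells into healthy, pyknosed or fragmented nuclei, and pyknosed cells into mitotic or apoptotic, with tubulin, mitochondrial-mass and membrane-permeability phenotypes given as per cents of healthy-nucleus cells.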
# [1] = 12 h, 1 µM, compound concentration 1 uM, replicate 1
# [2] = 12 h, 1 µM, compound concentration 1 uM, replicate 2
# [3] = 12 h, 10 µM, compound concentration 10 uM, replicate 1
# [4] = 12 h, 10 µM, compound concentration 10 uM, replicate 2
# [5] = 24 h, 1 µM, compound concentration 1 uM, replicate 1
# [6] = 24 h, 1 µM, compound concentration 1 uM, replicate 2
# [7] = 24 h, 10 µM, compound concentration 10 uM, replicate 1
# [8] = 24 h, 10 µM, compound concentration 10 uM, replicate 2
compound,measurement,setting,value
Cc1c(Nc2ccc(S(=O)(=O)N3CCN(C)CC3)cc2F)nc2ccc(Nc3cnn(C4CC4)c3)cn2c1=O,Population Apoptotic (%),[1],64%
same,Population Fragmented Nuclei (%),[1],30%
same,Population Healthy Nuclei (%),[1],50%
same,Population Hoechst High Intensity Objects (%),[1],12%
same,Population Membrane Permeable-Phenotype (%),[1],31%
same,Population Mitochondria Different-Phenotype (%),[1],6%
same,Population Mitotic Cells (%),[1],35%
same,Population Normal (%),[1],87%
same,Population Pyknosed Nuclei (%),[1],19%
same,Population Tubulin-Different-Phenotype (%),[1],43%
same,Total Cell Count,[1],263
same,Population Apoptotic (%),[2],80%
same,Population Fragmented Nuclei (%),[2],62%
same,Population Healthy Nuclei (%),[2],24%
same,Population Hoechst High Intensity Objects (%),[2],40%
same,Population Membrane Permeable-Phenotype (%),[2],55%
same,Population Mitochondria Different-Phenotype (%),[2],11%
same,Population Mitotic Cells (%),[2],20%
same,Population Normal (%),[2],59%
same,Population Pyknosed Nuclei (%),[2],13%
same,Population Tubulin-Different-Phenotype (%),[2],66%
same,Total Cell Count,[2],62
same,Population Apoptotic (%),[3],79%
same,Population Fragmented Nuclei (%),[3],27%
same,Population Healthy Nuclei (%),[3],58%
same,Population Hoechst High Intensity Objects (%),[3],12%
same,Population Membrane Permeable-Phenotype (%),[3],7%
same,Population Mitochondria Different-Phenotype (%),[3],1%
same,Population Mitotic Cells (%),[3],20%
same,Population Normal (%),[3],87%
same,Population Pyknosed Nuclei (%),[3],13%
same,Population Tubulin-Different-Phenotype (%),[3],2%
same,Total Cell Count,[3],288
same,Population Apoptotic (%),[4],50%
same,Population Fragmented Nuclei (%),[4],55%
same,Population Healthy Nuclei (%),[4],40%
same,Population Hoechst High Intensity Objects (%),[4],27%
same,Population Membrane Permeable-Phenotype (%),[4],9%
same,Population Mitochondria Different-Phenotype (%),[4],0%
same,Population Mitotic Cells (%),[4],50%
same,Population Normal (%),[4],72%
same,Population Pyknosed Nuclei (%),[4],3%
same,Population Tubulin-Different-Phenotype (%),[4],19%
same,Total Cell Count,[4],72
same,Population Apoptotic (%),[5],72%
same,Population Fragmented Nuclei (%),[5],30%
same,Population Healthy Nuclei (%),[5],53%
same,Population Hoechst High Intensity Objects (%),[5],12%
same,Population Membrane Permeable-Phenotype (%),[5],14%
same,Population Mitochondria Different-Phenotype (%),[5],1%
same,Population Mitotic Cells (%),[5],27%
same,Population Normal (%),[5],87%
same,Population Pyknosed Nuclei (%),[5],16%
same,Population Tubulin-Different-Phenotype (%),[5],38%
same,Total Cell Count,[5],257
same,Population Apoptotic (%),[6],100%
same,Population Fragmented Nuclei (%),[6],57%
same,Population Healthy Nuclei (%),[6],31%
same,Population Hoechst High Intensity Objects (%),[6],30%
same,Population Membrane Permeable-Phenotype (%),[6],40%
same,Population Mitochondria Different-Phenotype (%),[6],0%
same,Population Mitotic Cells (%),[6],0%
same,Population Normal (%),[6],69%
same,Population Pyknosed Nuclei (%),[6],10%
same,Population Tubulin-Different-Phenotype (%),[6],40%
same,Total Cell Count,[6],68
same,Population Apoptotic (%),[7],65%
same,Population Fragmented Nuclei (%),[7],22%
same,Population Healthy Nuclei (%),[7],63%
same,Population Hoechst High Intensity Objects (%),[7],13%
same,Population Membrane Permeable-Phenotype (%),[7],7%
same,Population Mitochondria Different-Phenotype (%),[7],1%
same,Population Mitotic Cells (%),[7],34%
same,Population Normal (%),[7],86%
same,Population Pyknosed Nuclei (%),[7],13%
same,Population Tubulin-Different-Phenotype (%),[7],3%
same,Total Cell Count,[7],293
same,Population Apoptotic (%),[8],0%
same,Population Fragmented Nuclei (%),[8],57%
same,Population Healthy Nuclei (%),[8],38%
same,Population Hoechst High Intensity Objects (%),[8],21%
same,Population Membrane Permeable-Phenotype (%),[8],9%
same,Population Mitochondria Different-Phenotype (%),[8],4%
same,Population Mitotic Cells (%),[8],100%
same,Population Normal (%),[8],78%
same,Population Pyknosed Nuclei (%),[8],3%
same,Population Tubulin-Different-Phenotype (%),[8],0%
same,Total Cell Count,[8],73
NC(=O)c1ccc2nc(-c3ccc(C4(N)CCC4)cc3)c(-c3ccccc3)n2n1 [BAY-1125976],Population Apoptotic (%),[1],72%
same,Population Fragmented Nuclei (%),[1],53%
same,Population Healthy Nuclei (%),[1],33%
same,Population Hoechst High Intensity Objects (%),[1],38%
same,Population Mitochondria Different-Phenotype (%),[1],0%
same,Population Mitotic Cells (%),[1],27%
same,Population Normal (%),[1],61%
same,Population Pyknosed Nuclei (%),[1],13%
same,Population Tubulin-Different-Phenotype (%),[1],29%
same,Total Cell Count,[1],587
same,Population Apoptotic (%),[2],87%
same,Population Fragmented Nuclei (%),[2],56%
same,Population Healthy Nuclei (%),[2],31%
same,Population Hoechst High Intensity Objects (%),[2],51%
same,Population Mitochondria Different-Phenotype (%),[2],15%
same,Population Mitotic Cells (%),[2],12%
same,Population Normal (%),[2],48%
same,Population Pyknosed Nuclei (%),[2],12%
same,Population Tubulin-Different-Phenotype (%),[2],25%
same,Total Cell Count,[2],131
same,Population Apoptotic (%),[3],59%
same,Population Fragmented Nuclei (%),[3],27%
same,Population Healthy Nuclei (%),[3],51%
same,Population Hoechst High Intensity Objects (%),[3],13%
same,Population Mitochondria Different-Phenotype (%),[3],3%
same,Population Mitotic Cells (%),[3],40%
same,Population Normal (%),[3],86%
same,Population Pyknosed Nuclei (%),[3],20%
same,Population Tubulin-Different-Phenotype (%),[3],2%
same,Total Cell Count,[3],208
same,Population Apoptotic (%),[4],20%
same,Population Fragmented Nuclei (%),[4],54%
same,Population Healthy Nuclei (%),[4],36%
same,Population Hoechst High Intensity Objects (%),[4],40%
same,Population Mitochondria Different-Phenotype (%),[4],0%
same,Population Mitotic Cells (%),[4],80%
same,Population Normal (%),[4],59%
same,Population Pyknosed Nuclei (%),[4],10%
same,Population Tubulin-Different-Phenotype (%),[4],5%
same,Total Cell Count,[4],84
same,Population Apoptotic (%),[5],78%
same,Population Fragmented Nuclei (%),[5],53%
same,Population Healthy Nuclei (%),[5],36%
same,Population Hoechst High Intensity Objects (%),[5],41%
same,Population Mitochondria Different-Phenotype (%),[5],2%
same,Population Mitotic Cells (%),[5],21%
same,Population Normal (%),[5],58%
same,Population Pyknosed Nuclei (%),[5],10%
same,Population Tubulin-Different-Phenotype (%),[5],20%
same,Total Cell Count,[5],564
same,Population Apoptotic (%),[6],63%
same,Population Fragmented Nuclei (%),[6],63%
same,Population Healthy Nuclei (%),[6],22%
same,Population Hoechst High Intensity Objects (%),[6],39%
same,Population Mitochondria Different-Phenotype (%),[6],11%
same,Population Mitotic Cells (%),[6],36%
same,Population Normal (%),[6],60%
same,Population Pyknosed Nuclei (%),[6],14%
same,Population Tubulin-Different-Phenotype (%),[6],47%
same,Total Cell Count,[6],128
same,Population Apoptotic (%),[7],52%
same,Population Fragmented Nuclei (%),[7],19%
same,Population Healthy Nuclei (%),[7],65%
same,Population Hoechst High Intensity Objects (%),[7],15%
same,Population Mitochondria Different-Phenotype (%),[7],2%
same,Population Mitotic Cells (%),[7],48%
same,Population Normal (%),[7],84%
same,Population Pyknosed Nuclei (%),[7],15%
same,Population Tubulin-Different-Phenotype (%),[7],3%
same,Total Cell Count,[7],192
same,Population Apoptotic (%),[8],28%
same,Population Fragmented Nuclei (%),[8],45%
same,Population Healthy Nuclei (%),[8],41%
same,Population Hoechst High Intensity Objects (%),[8],36%
same,Population Mitochondria Different-Phenotype (%),[8],4%
same,Population Mitotic Cells (%),[8],71%
same,Population Normal (%),[8],63%
same,Population Pyknosed Nuclei (%),[8],13%
same,Population Tubulin-Different-Phenotype (%),[8],0%
same,Total Cell Count,[8],80
